Test results as given in ChEMBL document CHEMBL1145542, “Discovery of a new class of potent, selective, and orally bioavailable CRTH2 (DP2) receptor antagonists for the treatment of allergic inflammatory diseases” (J Med Chem, 2008).

How the values were obtained:
[1] = target: Prostaglandin E2 receptor EP2 subtype (Homo sapiens, UniProt P43116); experiment: Inhibition of prostanoid EP2 receptor
[2] = Half life in rat at 5 mg/kg, po; format: ADME, organism-based; parameters: dose 5 mg/kg, route oral; conditions: in vivo
Procedure, shortened: (§1)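 Male Sprague–Dawley or Janvier rats, three per route, dosed by oral gavage or iv bolus. Serial blood drawn through an indwelling carotid catheter up to 24 h post dose. Plasma pooled by time point, analysed by LC-MS/MS; non-compartmental analysis.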

[3] = Intrinsic clearance per mg of protein in human liver microsomes at 3 uM; format: ADME, Microsome
Procedure, shortened: (§2)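 Rat or human liver microsomes (0.5 mg/mL final) in 0.1 M phosphate pH 7.4 with 3 µM compound (1% DMSO), preincubated at 37 °C, started with 1 mM NADPH. Quenched with cold acetonitrile at 0, 15, 30, 45 min; LC/MS-MS of compound disappearance gives intrinsic clearance.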

[4] = Volume of distribution at steady state in rat at 1 mg/kg, iv; format: ADME, organism-based; parameters: dose 1 mg/kg, route intravenous; conditions: in vivo, read-out: Vdss; procedure, shortened: as §1
[5] = Half life in Beagle dog at 1 mg/kg, po; conditions: in vivo
[6] = Inhibition of prostanoid EP4 receptor
[7] = Tmax in rat at 1 mg/kg, iv; format: ADME, organism-based; parameters: dose 1 mg/kg, route intravenous; conditions: in vivo; procedure, shortened: as §1
[8] = Volume of distribution at steady state in Beagle dog at 1 mg/kg, iv; format: ADME, organism-based, Canis lupus familiaris; parameters: dose 1 mg/kg, route intravenous; conditions: in vivo, read-out: Vdss
Procedure, shortened: (§3)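 Three male beagle dogs, crossover design; 1 mg/kg given as a solution, iv bolus and oral gavage. Serial blood sampled up to 48 h post dose. Individual plasma samples analysed by LC-MS/MS; PK parameters derived by non-compartmental analysis.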

[9] = target: T1, Prostaglandin D2 receptor (Homo sapiens, UniProt Q13258); experiment: Inhibition of prostaglandin D2 receptor
T1 sequence (Q13258 whole entry): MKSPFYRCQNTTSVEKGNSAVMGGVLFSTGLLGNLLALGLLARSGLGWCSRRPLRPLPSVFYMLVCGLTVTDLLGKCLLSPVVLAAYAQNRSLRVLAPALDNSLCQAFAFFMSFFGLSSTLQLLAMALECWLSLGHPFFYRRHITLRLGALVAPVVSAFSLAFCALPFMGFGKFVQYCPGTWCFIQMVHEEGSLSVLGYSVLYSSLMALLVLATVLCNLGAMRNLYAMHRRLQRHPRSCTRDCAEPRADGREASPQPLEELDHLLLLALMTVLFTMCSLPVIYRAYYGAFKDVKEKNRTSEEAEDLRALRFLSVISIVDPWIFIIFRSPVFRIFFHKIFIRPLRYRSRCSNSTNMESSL

[10] = Tmax in Beagle dog at 1 mg/kg, po; conditions: in vivo
[11] = target: T2, Prostaglandin D2 receptor 2 (Mus musculus, UniProt Q9Z2J6); experiment: Displacement of [3H]PGD2 from mouse CRTH2 receptor expressed in HEK293 cells; format: cell-based
T2 sequence (Q9Z2J6 whole entry): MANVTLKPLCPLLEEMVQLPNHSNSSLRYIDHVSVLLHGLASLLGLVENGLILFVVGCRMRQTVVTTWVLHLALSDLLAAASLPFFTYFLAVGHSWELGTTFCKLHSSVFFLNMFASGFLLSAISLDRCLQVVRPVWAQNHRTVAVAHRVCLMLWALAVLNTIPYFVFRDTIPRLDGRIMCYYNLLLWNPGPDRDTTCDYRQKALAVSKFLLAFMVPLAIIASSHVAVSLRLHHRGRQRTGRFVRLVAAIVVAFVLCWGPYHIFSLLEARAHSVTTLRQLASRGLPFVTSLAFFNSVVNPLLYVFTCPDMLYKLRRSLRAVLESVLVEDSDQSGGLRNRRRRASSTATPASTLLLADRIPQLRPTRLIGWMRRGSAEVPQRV
Procedure, shortened: (§4)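 Scintillation proximity competition assay: 2–5 µg human or mouse CRTH2 membranes (nitrogen-cavitation, differential centrifugation) with WGA-SPA beads and 1.5 nM [3H]PGD2 in 10 mM HEPES/KOH pH 7.4, 10 mM MnCl2, protease inhibitors, 1% Me2SO, 90 min shaking at room temperature. Nonspecific binding with 1 µM PGD2. Ki by Cheng–Prusoff, mean of ≥3 independent experiments.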

[12] = AUC (0 to last t) in rat at 1 mg/kg, iv; format: ADME, organism-based; parameters: time 0 - last, dose 1 mg/kg, route intravenous; conditions: plasma; procedure, shortened: as §1
[13] = Lipophilicity, log D of the compound; format: physicochemical; conditions: octanol/water
[14] = AUC (0 to last t) in Beagle dog at 1 mg/kg, po; format: ADME, organism-based, Canis lupus familiaris; parameters: time 0 - last, dose 1 mg/kg, route oral; conditions: plasma; procedure, shortened: as §3
[15] = Intrinsic clearance per mg of protein in rat liver microsomes at 3 uM; format: ADME, Microsome; procedure, shortened: as §2
[16] = AUC (0 to last t) in rat at 5 mg/kg, po; format: ADME, organism-based; parameters: time 0 - last, dose 5 mg/kg, route oral; conditions: plasma; procedure, shortened: as §1
[17] = Cmax in rat at 1 mg/kg, iv; format: ADME, organism-based; parameters: dose 1 mg/kg, route intravenous; conditions: in vivo; procedure, shortened: as §1
[18] = Cmax in Beagle dog at 1 mg/kg, po; conditions: in vivo
[19] = AUC (0 to last t) in Beagle dog at 1 mg/kg, iv; format: ADME, organism-based, Canis lupus familiaris; parameters: time 0 - last, dose 1 mg/kg, route intravenous; conditions: plasma; procedure, shortened: as §3
[20] = Tmax in Beagle dog at 1 mg/kg, iv; format: ADME, organism-based, Canis lupus familiaris; parameters: dose 1 mg/kg, route intravenous; conditions: in vivo; procedure, shortened: as §3
[21] = Oral bioavailability in Beagle dog at 1 mg/kg; format: ADME, organism-based, Canis lupus familiaris; conditions: in vivo; procedure, shortened: as §3
[22] = target: T3, Prostaglandin D2 receptor 2 (Homo sapiens, UniProt Q9Y5Y4); experiment: Displacement of [3H]PGD2 from human CRTH2 receptor expressed in CHO cells; format: cell-based; procedure, shortened: as §4
T3 sequence (Q9Y5Y4 whole entry): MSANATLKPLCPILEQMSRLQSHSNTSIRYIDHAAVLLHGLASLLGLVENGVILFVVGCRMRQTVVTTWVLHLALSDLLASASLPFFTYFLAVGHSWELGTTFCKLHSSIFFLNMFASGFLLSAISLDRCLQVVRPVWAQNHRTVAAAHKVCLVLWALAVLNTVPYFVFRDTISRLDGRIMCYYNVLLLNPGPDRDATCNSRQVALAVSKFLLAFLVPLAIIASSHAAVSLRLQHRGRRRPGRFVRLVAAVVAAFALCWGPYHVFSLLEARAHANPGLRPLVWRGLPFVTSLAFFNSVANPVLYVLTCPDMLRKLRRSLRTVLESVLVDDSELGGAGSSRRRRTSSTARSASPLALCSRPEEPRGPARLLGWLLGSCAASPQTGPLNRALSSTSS

[23] = Clearance in Beagle dog at 1 mg/kg, iv; format: ADME, organism-based, Canis lupus familiaris; parameters: dose 1 mg/kg, route intravenous; conditions: in vivo; procedure, shortened: as §3
[24] = Oral bioavailability in rat at 5 mg/kg; format: ADME, organism-based; conditions: in vivo; procedure, shortened: as §1
[25] = Clearance in rat at 1 mg/kg, iv; format: ADME, organism-based; parameters: dose 1 mg/kg, route intravenous; conditions: in vivo; procedure, shortened: as §1
[26] = Inhibition of prostanoid EP3 receptor
[27] = Cmax in rat at 5 mg/kg, po; format: ADME, organism-based; parameters: dose 5 mg/kg, route oral; conditions: in vivo; procedure, shortened: as §1
[28] = Half life in rat at 1 mg/kg, iv; format: ADME, organism-based; parameters: dose 1 mg/kg, route intravenous; conditions: in vivo; procedure, shortened: as §1
[29] = Inhibition of prostanoid FP receptor
[30] = Apparent permeability across human Caco-2 cell membrane at 10 uM; format: ADME, cell-based
Procedure, shortened: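 Caco-2 monolayers grown 21 days on Transwell filters; TEER above 800 ohm·cm² required. 10 µM test compound in HBSS added apically (A to B) or basolaterally (B to A), 2 h at 37 °C. Both compartments sampled, analysed by LC/MS-MS.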

[31] = Tmax in rat at 5 mg/kg, po; format: ADME, organism-based; parameters: dose 5 mg/kg, route oral; conditions: in vivo; procedure, shortened: as §1
[32] = Half life in Beagle dog at 1 mg/kg, iv; format: ADME, organism-based, Canis lupus familiaris; parameters: dose 1 mg/kg, route intravenous; conditions: in vivo; procedure, shortened: as §3
[33] = Cmax in Beagle dog at 1 mg/kg, iv; format: ADME, organism-based, Canis lupus familiaris; parameters: dose 1 mg/kg, route intravenous; conditions: in vivo; procedure, shortened: as §3

Prostaglandin E2 receptor EP2 subtype, sequence (P43116 whole entry): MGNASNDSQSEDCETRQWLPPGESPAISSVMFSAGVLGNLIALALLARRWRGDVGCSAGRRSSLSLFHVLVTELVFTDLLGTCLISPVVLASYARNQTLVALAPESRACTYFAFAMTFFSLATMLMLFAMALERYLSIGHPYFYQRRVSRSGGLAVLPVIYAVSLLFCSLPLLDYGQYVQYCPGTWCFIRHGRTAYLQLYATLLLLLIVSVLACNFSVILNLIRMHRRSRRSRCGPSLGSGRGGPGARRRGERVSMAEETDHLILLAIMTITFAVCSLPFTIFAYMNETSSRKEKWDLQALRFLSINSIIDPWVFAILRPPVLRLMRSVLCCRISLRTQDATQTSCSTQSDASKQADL

## O=C(O)CN1C(=O)[C@@]2(CC(=O)N(Cc3ccccc3F)C2=O)c2cc(Cl)ccc21
[1]
  IC50: > 30 µM
[2]
  half-life: 4.2 h
[3]
  microsomal CLint at 3 µM: 15 µL/min/mg
[4]
  Vd: 0.9 L/kg
[5]
  half-life: 3 h
[6]
  IC50: > 30 µM
[7]
  Tmax: 0 h
[8]
  Vd: 2 L/kg
[9]
  IC50: > 30 µM
[10]
  Tmax: 2 h
[11]
  Ki: 0.022 µM
[12]
  AUC(0-t): 1250 ng·h/mL
[13]
  logD: -1
[14]
  AUC(0-t): 2350 ng·h/mL
[15]
  microsomal CLint at 3 µM: 23 µL/min/mg
[16]
  AUC(0-t): 2480 ng·h/mL
[17]
  Cmax: 1990 ng/mL
[18]
  Cmax: 503 ng/mL
[19]
  AUC(0-t): 2020 ng·h/mL
[20]
  Tmax: 0 h
[21]
  bioavailability: 120%
[22]
  Ki: 0.023 µM
[23]
  clearance: 8.33 mL/min/kg
[24]
  bioavailability: 40%
[25]
  clearance: 13.3 mL/min/kg
[26]
  IC50: > 30 µM
[27]
  Cmax: 297 ng/mL
[28]
  half-life: 1 h
[29]
  IC50: > 30 µM
[30]
  Papp at 10 µM: 2.4 ×10⁻⁶ cm/s
[31]
  Tmax: 0.5 h
[32]
  half-life: 7 h
[33]
  Cmax: 2570 ng/mL
